Data: ChEMBL document CHEMBL5137016, “Turning Nonselective Inhibitors of Type I Protein Arginine Methyltransferases into Potent and Selective Inhibitors of Protein Arginine Methyltransferase 4 through a Deconstruction-Reconstruction and Fragment-Growing Approach” (J Med Chem, 2022)
Active and inactive are the calls of the source. No cut-off for these calls is given here.

Experiments:
[1] = target: T1, Histone-arginine methyltransferase CARM1 (Homo sapiens) (UniProt Q86X55); test: Binding affinity to full length recombinant PRMT4 (unknown origin) assessed as in vitro residence time by surface plasmon resonance analysis
T1 sequence (whole entry): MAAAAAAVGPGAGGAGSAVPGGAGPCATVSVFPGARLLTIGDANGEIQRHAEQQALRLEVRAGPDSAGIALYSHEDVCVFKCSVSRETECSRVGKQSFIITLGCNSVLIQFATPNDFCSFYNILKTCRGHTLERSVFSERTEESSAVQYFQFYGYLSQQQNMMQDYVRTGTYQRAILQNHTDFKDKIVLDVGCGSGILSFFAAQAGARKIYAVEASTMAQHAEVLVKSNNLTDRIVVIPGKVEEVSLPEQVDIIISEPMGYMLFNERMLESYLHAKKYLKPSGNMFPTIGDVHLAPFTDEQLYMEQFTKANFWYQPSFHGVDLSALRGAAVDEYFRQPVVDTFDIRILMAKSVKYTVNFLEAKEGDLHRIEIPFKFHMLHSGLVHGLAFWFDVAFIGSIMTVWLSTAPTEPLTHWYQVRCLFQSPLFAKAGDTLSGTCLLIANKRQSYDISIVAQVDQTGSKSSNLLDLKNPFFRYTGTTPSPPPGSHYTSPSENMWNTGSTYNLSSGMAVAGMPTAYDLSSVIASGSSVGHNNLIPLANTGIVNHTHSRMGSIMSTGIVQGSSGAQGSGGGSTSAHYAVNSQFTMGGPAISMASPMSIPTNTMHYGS
Summary of the method: (§1)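 Full-length recombinant PRMT4 was amine-coupled to a CM5 chip at 50 μg/mL in 10 mM acetate pH 4.5, to 4.6 kRU, with an empty reference cell. The running buffer was PBS pH 7.4 with 0.05% Tween-20 and 2% DMSO. Compounds ran as 12 serial dilutions from 640 to 10 nM at 25 °C and 30 μL/min, with 90 s association and 90 s dissociation. Data were solvent-corrected and double-referenced, and KD was taken as koff/kon.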

[2] = target: T1, Histone-arginine methyltransferase CARM1 (Homo sapiens); test: Binding affinity to full length recombinant PRMT4 (unknown origin) assessed as binding constant (Koff) by surface plasmon resonance analysis; summary of the method: as §1
[3] = target: T1, Histone-arginine methyltransferase CARM1 (Homo sapiens); test: Binding affinity to full length recombinant PRMT4 (unknown origin) assessed as binding constant (Kon) by surface plasmon resonance analysis; summary of the method: as §1
[4] = Apparent permeability of the compound in phosphate buffer at pH 7.4 measured after 24 hrs by PAMPA assay; assay type: ADME; conditions: pH 7.4, 24 h
HEK-293T = test: Cytotoxicity against human HEK293T cells assessed as cell viability at 10 to 100 uM incubated for 24 to 72 hrs by MTT assay; assay type: toxicity, cell-based; conditions: dose lower 10 µM, time lower 24 hrs, dose upper 100 µM, time upper 72 hrs
Summary of the method: (§2)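 HEK293T cells grown in DMEM with 10% FBS, penicillin/streptomycin and 2 mM glutamine at 37 °C, 5% CO2; seeded at 5 × 10^4 cells/mL, exposed 24 or 72 h to 10, 50 or 100 μM in 0.2% DMSO; MTT formazan dissolved in DMSO, read at 550 nm minus 620 nm; quadruplicate; percent of 0.2% DMSO control.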

[5] = Cytotoxicity against human HEK293T cells assessed as cell viability at 10 to 100 uM measured after 72 hrs by MTT assay; assay type: toxicity, cell-based, HEK-293T; conditions: dose 10-100 µM, read-out: Activity; summary of the method: as §2
[6] = Toxicity in human HEK293T cells assessed as cell death at >10 uM measured after 24 hrs; conditions: hek-293t
MCF7 [7] = test: Antiproliferative activity against human MCF7 cells assessed as reduction in cell viability at 10 uM incubated up to 8 days by cell titer-glo assay; assay type: functional, cell-based; conditions: time <= 8.0 day
Summary of the method: (§3)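 MCF7 seeded at 1000 cells/well in 96-well plates; proliferation read at days 0, 2, 4, 6 and 8 with medium changed at day 4; viability measured by CellTiter-Glo luminescence.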

MCF7 [8] = test: Antiproliferative activity against human MCF7 cells assessed as reduction in cell viability at 50 uM incubated up to 8 days by cell titer-glo assay; assay type: functional, cell-based; conditions: time <= 8.0 day; summary of the method: as §3
[9] = target: T2, Histone-arginine methyltransferase CARM1 (Homo sapiens, UniProt Q86X55); test: Inhibition of PRMT4 (unknown origin)
T2 sequence (Q86X55 whole entry): T1 sequence (whole entry)

Homo sapiens = species on record: Homo sapiens; test: Selectivity index, ratio of IC50 for inhibition of human full length recombinant GST-tagged PRMT6 (2 to 375 residues) using GST-GAR as substrate to IC50 for inhibition of human full length recombinant GST-tagged PRMT4 (2 to 608 residues) using histone H3 as substrate
Summary of the method: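 Radioisotope filter-binding assay: PRMT6 used 5 μM GST-GAR and PRMT4 used 5 μM histone H3, in pH 8.5 Tris buffer with 1% DMSO. Compound was preincubated 20 min at room temperature, then 1 μM 3H-SAM was added for 60 min at 30 °C, with scintillation read-out. […] Index = IC50(PRMT6)/IC50(PRMT4), rounded to integer.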

**Q.** For `C[S+](CCC(N)C(=O)O)C[C@H]1O[C@@H](n2cnc3c(N)ncnc32)[C@H](O)[C@@H]1O` (single isomer, unassigned), which TIME [1] is on record?
**A.** 0.0926 h

**Q.** And the K [2]?
**A.** 0.003 s⁻¹

**Q.** And the K [3]?
**A.** 2.9 10^5/Ms

**Q.** Which results are given for `COC(=O)c1cc(O)c2cc(NC(=O)NCCCCNC(=N)NCCC[C@H]3O[C@@H](n4cnc5c(N)ncnc54)[C@H](O)[C@@H]3O)ccc2c1`?
**A.** permeability [4]: Impermeable; Activity (HEK-293T): Non-Toxic; viability at 72 h, up to 100 µM [5]: 80%; K [3]: 0.25 10^6/Ms

**Q.** Which results are given for `CNCCN1CCC(c2cc(CN(C)C(=O)c3cccc(Oc4ccccc4)c3)ccn2)CC1`?
**A.** Activity [6]: Toxic; Activity (MCF7 [7]): Active

**Q.** For `COC(=O)c1cc(O)c2cc(NC(=O)NCCCCNC(=N)NC/C=C/[C@H]3O[C@@H](n4cnc5c(N)ncnc54)[C@H](O)[C@@H]3O)ccc2c1`, which permeability [4] is on record?
**A.** Impermeable

**Q.** And the Activity (HEK-293T)?
**A.** Non-Toxic

**Q.** And the Activity (MCF7 [8])?
**A.** Active

**Q.** And the viability at 72 h, up to 100 µM [5]?
**A.** 80%

**Q.** With `COC(=O)c1cc(O)c2cc(NC(=O)NCCCCNC(=N)NCC[C@H]3O[C@@H](n4cnc5c(N)ncnc54)[C@H](O)[C@@H]3O)ccc2c1` as the compound, how does the permeability [4] read?
**A.** Impermeable

**Q.** And the Activity (HEK-293T)?
**A.** Non-Toxic

**Q.** And the viability at 72 h, up to 100 µM [5]?
**A.** 80%

**Q.** What about the K [3] of the same compound?
**A.** 2.7 10^6/Ms

**Q.** For `COc1ccc(CCNC(=O)[C@@H](N)CC[C@H](CNCc2ccccc2)C[C@H]2O[C@@H](n3cnc4c(N)ncnc43)[C@H](O)[C@@H]2O)cc1`, which IC50 [9] is on record?
**A.** 1.9 µM

**Q.** For `COC(=O)c1cc(O)c2cc(NC(=O)NCCCCCCCNC(=N)NC[C@H]3O[C@@H](n4cnc5c(N)ncnc54)[C@H](O)[C@@H]3O)ccc2c1`, which K [3] is on record?
**A.** 2.58 10^4/Ms

**Q.** What does the source list for `COC(=O)c1cc(O)c2cc(NC(=O)NCCCCCNC(=N)NC[C@H]3O[C@@H](n4cnc5c(N)ncnc54)[C@H](O)[C@@H]3O)ccc2c1`?
**A.** Selectivity Index (Homo sapiens): > 238; K [3]: 3.49 10^4/Ms
